Experimental data: ChEMBL document CHEMBL5154784, “Design, Synthesis, Biological Evaluation, and Computational Studies of Novel Ureidopropanamides as Formyl Peptide Receptor 2 (FPR2) Agonists to Target the Resolution of Inflammation in Central Nervous System Disorders” (J Med Chem, 2022)

Columns and labels:
[1] = Cytotoxicity against mouse N9 cells assessed as reduction in cell viability by measuring LDH release at 0.5 to 5 uM incubated for 24 hrs by LDH assay; assay type: toxicity, cell-based; settings: n9, 24 h, dose 0.5-5 µM
How it was run: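 N9 cells (2 × 10^4/well) given compound at 0.5 or 5 μM, alone or with LPS (E. coli O111:B4, 100 ng/mL) added 30 min later, for 24 h at 37 °C. Released LDH measured in supernatant (30 min, room temperature, 490/630 nm). Expressed as % of untreated cells, mean ± SEM, at least three experiments in triplicate.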

[2] = Neurotoxicity against Sprague-Dawley rat primary microglial cells assessed as reduction in cell viability by measuring LDH release at 0.1 uM incubated for 24 hrs by LDH assay; assay type: toxicity, cell-based; settings: microglia
How it was run: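 Sprague–Dawley rat neonatal cortical microglia (>95% Iba-1+), switched to 1% FBS medium 1 h before treatment. Compound 0.1 μM for 1 h, then LPS 100 ng/mL for 24 h; WRW4 10 μM given 30 min before in some sets, 0.1% vehicle. Supernatant LDH read at 540 nm, % of vehicle controls, mean ± SEM.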

[3] = Cmax in CD-1 mouse at 1 mg/kg, iv measured after 5 mins by UPLC analysis; assay type: ADME, organism-based; design: time 5 min, dose 1 mg/kg, route iv; settings: in vivo
How it was run: (§1)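 Male CD-1 mice (25–30 g) dosed i.v. 1 mg/kg or i.p. 10 mg/kg in 5% DMSO/10% solutol HS 15/85% sterile water, n = 3 per time point. Cardiac-puncture blood under isoflurane: i.v. 0.083–8 h, i.p. 0.25–24 h. K2EDTA plasma, protein precipitation with acetonitrile (rolipram internal standard), UPLC on C18 column.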

[4] = Clast in CD-1 mouse at 1 mg/kg, iv measured upto 4 hrs by UPLC analysis; assay type: ADME, organism-based; settings: in vivo, read-out: Clast; how it was run: as §1
[5] = AUC (infinity) in CD-1 mouse at 1 mg/kg, iv measured upto 4 hrs by UPLC analysis; assay type: ADME, organism-based; design: time < 4 hrs, dose 1 mg/kg, route iv; settings: in vivo; how it was run: as §1
[6] = Cmax in CD-1 mouse at 10 mg/kg, ip measured after 30 mins by UPLC analysis; assay type: ADME, organism-based; design: time 30 min, dose 10 mg/kg, route ip; settings: in vivo, 0.5 h; how it was run: as §1
[7] = AUC (infinity) in CD-1 mouse at 10 mg/kg, ip measured after 30 mins by UPLC analysis; assay type: ADME, organism-based; design: time 30 min, dose 10 mg/kg, route ip; settings: in vivo, 0.5 h; how it was run: as §1
[8] = Tlast in CD-1 mouse at 10 mg/kg, ip by UPLC analysis; assay type: ADME, organism-based; settings: in vivo; how it was run: as §1
[9] = Drug concentration in CD-1 mouse brain at 10 mg/kg, ip measured after 2 hrs by UPLC analysis; assay type: ADME, organism-based; settings: read-out: Ct
How it was run: (§2)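 Male CD-1 mice (25–30 g) given 10 mg/kg i.p. in 5% DMSO/10% solutol HS 15/85% water, n = 3 per time point. Brains taken after decapitation under anesthesia, homogenized in four volumes 0.1 N HEPES. Plasma drawn by cardiac puncture. Acetonitrile precipitation with rolipram internal standard, UPLC quantification. Brain-to-plasma ratio taken from paired brain and plasma levels.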

[10] = Drug concentration in CD-1 mouse brain at 10 mg/kg, ip measured after 8 hrs by UPLC analysis; assay type: ADME, organism-based; settings: read-out: Ct; how it was run: as §2

Cmax [3]: 1380 ng/mL
concentration at 4 h [4]: 14.1 ng/mL
AUC [5]: 613 ng·h/mL
Cmax [6]: 192 ng/mL
AUC [7]: 731 ng·h/mL
Tlast [8]: 8 h
concentration at 2 h [9]: 37 ng/g
concentration at 8 h [10]: 15.7 ng/g
SMILES: N#Cc1ccc(C[C@H](NC(=O)Nc2ccc(F)cc2)C(=O)N2CCc3ccc(F)cc32)cc1
Activity [1]: Non-Toxic
Activity [2]: Non-Toxic
